Experimental data published in ChEMBL document CHEMBL3271951, “Synthesis and biological activity of 2- and 4-substituted 6,7-dihydroxy-1,2,3,4-tetrahydroisoquinolines” (1976).

T1: Catechol O-methyltransferase (Rattus norvegicus) (UniProt P22734)
T1 sequence (whole entry): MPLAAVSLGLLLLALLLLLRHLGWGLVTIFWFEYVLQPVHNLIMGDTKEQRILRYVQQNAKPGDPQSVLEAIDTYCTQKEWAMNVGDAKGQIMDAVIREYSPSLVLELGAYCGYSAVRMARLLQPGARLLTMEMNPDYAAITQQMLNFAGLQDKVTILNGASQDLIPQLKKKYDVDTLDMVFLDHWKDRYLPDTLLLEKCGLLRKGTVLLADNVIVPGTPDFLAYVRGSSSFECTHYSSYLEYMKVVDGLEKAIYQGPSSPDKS


Tests used:
[1] = molecular target: T1, Catechol O-methyltransferase (Rattus norvegicus); test: Competitive inhibition of Sprague-Dawley rat liver COMT assessed as inhibition of methyl group transformation from SAM to DL-epinephrine-7-14C after 10 mins by scintillation spectrophotometric analysis
Summary of the method: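 Partially purified rat liver COMT (calcium phosphate stage). SAM 1.0 mM as methyl donor, Epi-14C 0.05 μCi, epinephrine varied 54-404 μM, 10 min, stopped with borate pH 10.0. Radiolabeled metanephrine and paranephrine extracted with toluene-isoamyl alcohol (3:2) and counted. Reciprocal velocity vs reciprocal epinephrine plots give the inhibition pattern; Ki by Cleland's procedure.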

Mus musculus = test: Induction of DL-norepinephrine-7-3H release from ARS HA(ICR)f outbred Swiss albino mouse heart assessed as remaining level at 10 mg/kg, sc after 2 hrs relative to control; type: functional; conditions: route subcutaneous
Summary of the method: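 Mice (about 20 g) given 1.0 nmol (5 μCi) Norepi-3H iv by tail vein in isotonic NaCl with heparin. Compound 10 mg/kg sc 1 hr later; saline-injected controls. Hearts removed, homogenized in 10 vol 0.4 N HClO4 and centrifuged; tritium in the supernatant counted. Expressed as % of control, mean of duplicate determinations with five mice each.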

[2] = substrate: CC1(C)CNCc2cc(O)c(O)cc21; test: (§1) Activity of Sprague-Dawley rat liver COMT using [14CH3]-SAM as methyl group donor after 10 mins by scintillation spectrophotometric analysis
Summary of the method: (§2)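 Rat liver COMT (male Sprague-Dawley, 180-200 g) purified through the calcium phosphate stage, approx 50-fold. Test catechol at 50-500 μM as substrate, SAM 1.0 mM with SAM-14CH3 0.05 μCi, 10 min incubation, stopped with borate buffer pH 10.0. O-methylated product extracted into toluene-isoamyl alcohol (3:2) and counted. Km and Vmax from double-reciprocal plots using Cleland's equations.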

[3] = substrate: CC1CN(C)Cc2cc(O)c(O)cc21; test: as §1; summary of the method: as §2
[4] = substrate: CN1CCc2cc(O)c(O)cc2C1; test: as §1; summary of the method: as §2
[5] = substrate: CN1Cc2cc(O)c(O)cc2C(C)(C)C1; test: as §1; summary of the method: as §2
[6] = substrate: CNC[C@H](O)c1ccc(O)c(O)c1; test: as §1; summary of the method: as §2
[7] = substrate: Oc1cc2c(cc1O)CNCC2; test: as §1; summary of the method: as §2

Molecule | Kis [1] [µM] | Activity (Mus musculus) [%] | further results
Br.CC1CN(C)Cc2cc(O)c(O)cc21 (centres undefined) | 101 | 107 | 
Br.CN1CCc2cc(O)c(O)cc2C1 | 152 | 104 | 
Br.Oc1cc2c(cc1O)CNCC2 | 196 | 63 | 
Br.CC1(C)CNCc2cc(O)c(O)cc21 | 259 | 103 | 
C[N+]1(C)CCc2cc(O)c(O)cc2C1.[Br-] | 191 | 43 | 
Br.CN1Cc2cc(O)c(O)cc2C(C)(C)C1 | 187 | 115 | 
Catechol O-methyltransferase (Rattus norvegicus), P22734 (protein) MPLAAVSLGLLLLALLLLLRHLGWGLVTIFWFEYVLQPVHNLIMGDTKEQRILRYVQQNAKPGDPQSVLEAIDTYCTQKEWAMNVGDAKGQIMDAVIREYSPSLVLELGAYCGYSAVRMARLLQPGARLLTMEMNPDYAAITQQMLNFAGLQDKVTILNGASQDLIPQLKKKYDVDTLDMVFLDHWKDRYLPDTLLLEKCGLLRKGTVLLADNVIVPGTPDFLAYVRGSSSFECTHYSSYLEYMKVVDGLEKAIYQGPSSPDKS |  |  | Km [2]: 310 µM; Vmax [2]: 17.4 nmol/mg/min; Km [3]: 754 µM; Vmax [3]: 21.2 nmol/mg/min; Km [4]: 670 µM; Vmax [4]: 18.5 nmol/mg/min; Km [5]: 410 µM; Vmax [5]: 12.1 nmol/mg/min; Km [6]: 398 µM; Vmax [6]: 19.8 nmol/mg/min; Km [7]: 540 µM; Vmax [7]: 15.5 nmol/mg/min
